Series [1] concerns the target PI3-kinase p110-alpha/p85-alpha (Homo sapiens, UniProt P42336). The experiment in a line: Inhibition of recombinant human full length N-terminal His-tagged p110alpha/p85alpha expressed in baculovirus expression system using PIP2 as substrate measured after 1 hr by Alexa633 Tracer-based fluorescence polarization assay. Put shortly: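 PI3Kα enzyme inhibition; IC50 is the mean of duplicate measurements.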

Series [2] can be described thus: Inhibition of PI3K in human PC3 cells assessed as reduction in AKT phosphorylation at Ser473 measured after 2 hrs by fluorescence assay. Type of series: cell-based. The note with it: PC-3, 2 h.
Another series concerns MCF7. Briefly: Antiproliferative activity against human MCF7 cells harboring PIK3CA E545K mutant after 72 hrs by MTT assay. As to conditions: MCF7, 72 h. It is filed as functional, cell-based.
The test system of the next series is T47D. Briefly: Antiproliferative activity against human T47D cells harboring PI3KCA H1047R mutant after 72 hrs by MTT assay. It is filed as functional, cell-based.
Series [3] in a line: Intrinsic clearance in mouse liver microsomes at […] pretreated up to 45 mins followed by NADPH addition and measured by LC-MS/MS analysis. Type of series: ADME, microsome. As to conditions: read-out: CLH.
A short description of series [4]: Intrinsic clearance in human liver microsomes at […] pretreated up to 45 mins followed by NADPH addition and measured by LC-MS/MS analysis. As to conditions: read-out: CLH. Type of series: ADME, microsome.
For series [5], the target named is Serine/threonine-protein kinase mTOR (Homo sapiens, UniProt P42345). The experiment in a line: Inhibition of recombinant human GST-tagged mTOR catalytic domain (1360 to 2549 residues) expressed in baculovirus expression system using GFP-4EBP1 as substrate measured after 1 hr by Lathascreen method.
Series [6] addresses Serine/threonine-protein kinase ATR (Homo sapiens) (UniProt Q13535). Briefly: Inhibition of ATR in human HT-29 cells assessed as reduction in camptothecin-induced Chk1 phosphorylation at Ser345 residue up to 10 uM pretreated for 1 hr followed by camptothecin addition. It is filed as cell-based. An outline of the steps: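 HT-29 cells were pretreated with compound for 1 h, then exposed to camptothecin to induce DNA damage. ATR activity was read as phosphorylation of its substrate Chk1, with total Chk1 and β-actin as internal controls. […] served as reference inhibitor.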

For series [7], the system named is HT-29. The experiment in a line: Cell cycle arrest in human HT-29 cells assessed as accumulation at G2/M phase at 0.111 to 3 uM after 24 hrs by propidium iodide staining based flow cytometry. Type of series: functional.
The test system of series [8] is HT-29. The experiment in a line: Antitumor activity against human HT-29 cells harboring PIK3CA P449T mutant xenografted in Balb/c nu/nu mouse assessed as tumor growth inhibition at 15 mg/kg, po administered daily via gavage for 27 days relative to control. Type of series: functional. The note with it: HT-29, po, 648 h, read-out: TGI. An outline of the steps:
(§1)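 Balb/c nu/nu mice carrying HT-29 xenografts were dosed by daily oral gavage for 27 days, starting when mean tumor size was about 240 mm³; vehicle group as control. Tumor volume estimated over time, and TGI calculated after 27 days. Mean ± SEM, n = 6. Dunnett's multiple comparison test.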

The test system of series [9] is HT-29. Briefly: Antitumor activity against human HT-29 cells harboring PIK3CA P449T mutant xenografted in Balb/c nu/nu mouse assessed as tumor growth inhibition at 30 mg/kg, po administered daily via gavage for 27 days relative to control. It is filed as functional. The note with it: HT-29, po, 648 h, read-out: TGI. An outline of the steps: as §1
Another series concerns Mus musculus. Briefly: Toxicity in Balb/c nu/nu mouse xenografted with human HT-29 cells harboring PIK3CA P449T mutant assessed as body weight loss at 60 mg/kg, po administered daily via gavage for 10 days relative to control. The note with it: in vivo, 240 h.
For another series, the system named is HUVEC. Briefly: Cytotoxicity against HUVEC after 72 hrs by MTT assay. Type of series: cell-based. The note with it: Homo sapiens.
Series [10] concerns the target PI3-kinase p110-delta/p85-alpha (Homo sapiens, UniProt O00329). Briefly: Inhibition of recombinant human full-length N-terminal His6-tagged p110delta/recombinant human full length p85alpha expressed in baculovirus infected Sf21 insect cells using PIP2 as substrate measured after 1 hr by Alexa633 Tracer-based fluorescence polarization assay.
In a further series the target is PI3K p110 beta/p85 alpha (Homo sapiens, UniProt P42338). Briefly: Inhibition of recombinant human full-length N-terminal His6-tagged p110beta/recombinant human full length p85alpha expressed in baculovirus infected Sf21 insect cells using PIP2 as substrate measured after 1 hr by Alexa633 Tracer-based fluorescence polarization assay.

Experimental findings from ChEMBL document CHEMBL4196123, “Discovery of an Orally Bioavailable Dual PI3K/mTOR Inhibitor Based on Sulfonyl-Substituted Morpholinopyrimidines” (ACS Med Chem Lett, 2018) are described below.

Active and inactive are the calls of the source. No cut-off for these calls is given here.

Sequence of Serine/threonine-protein kinase ATR (Homo sapiens) (Q13535 whole entry, looked up): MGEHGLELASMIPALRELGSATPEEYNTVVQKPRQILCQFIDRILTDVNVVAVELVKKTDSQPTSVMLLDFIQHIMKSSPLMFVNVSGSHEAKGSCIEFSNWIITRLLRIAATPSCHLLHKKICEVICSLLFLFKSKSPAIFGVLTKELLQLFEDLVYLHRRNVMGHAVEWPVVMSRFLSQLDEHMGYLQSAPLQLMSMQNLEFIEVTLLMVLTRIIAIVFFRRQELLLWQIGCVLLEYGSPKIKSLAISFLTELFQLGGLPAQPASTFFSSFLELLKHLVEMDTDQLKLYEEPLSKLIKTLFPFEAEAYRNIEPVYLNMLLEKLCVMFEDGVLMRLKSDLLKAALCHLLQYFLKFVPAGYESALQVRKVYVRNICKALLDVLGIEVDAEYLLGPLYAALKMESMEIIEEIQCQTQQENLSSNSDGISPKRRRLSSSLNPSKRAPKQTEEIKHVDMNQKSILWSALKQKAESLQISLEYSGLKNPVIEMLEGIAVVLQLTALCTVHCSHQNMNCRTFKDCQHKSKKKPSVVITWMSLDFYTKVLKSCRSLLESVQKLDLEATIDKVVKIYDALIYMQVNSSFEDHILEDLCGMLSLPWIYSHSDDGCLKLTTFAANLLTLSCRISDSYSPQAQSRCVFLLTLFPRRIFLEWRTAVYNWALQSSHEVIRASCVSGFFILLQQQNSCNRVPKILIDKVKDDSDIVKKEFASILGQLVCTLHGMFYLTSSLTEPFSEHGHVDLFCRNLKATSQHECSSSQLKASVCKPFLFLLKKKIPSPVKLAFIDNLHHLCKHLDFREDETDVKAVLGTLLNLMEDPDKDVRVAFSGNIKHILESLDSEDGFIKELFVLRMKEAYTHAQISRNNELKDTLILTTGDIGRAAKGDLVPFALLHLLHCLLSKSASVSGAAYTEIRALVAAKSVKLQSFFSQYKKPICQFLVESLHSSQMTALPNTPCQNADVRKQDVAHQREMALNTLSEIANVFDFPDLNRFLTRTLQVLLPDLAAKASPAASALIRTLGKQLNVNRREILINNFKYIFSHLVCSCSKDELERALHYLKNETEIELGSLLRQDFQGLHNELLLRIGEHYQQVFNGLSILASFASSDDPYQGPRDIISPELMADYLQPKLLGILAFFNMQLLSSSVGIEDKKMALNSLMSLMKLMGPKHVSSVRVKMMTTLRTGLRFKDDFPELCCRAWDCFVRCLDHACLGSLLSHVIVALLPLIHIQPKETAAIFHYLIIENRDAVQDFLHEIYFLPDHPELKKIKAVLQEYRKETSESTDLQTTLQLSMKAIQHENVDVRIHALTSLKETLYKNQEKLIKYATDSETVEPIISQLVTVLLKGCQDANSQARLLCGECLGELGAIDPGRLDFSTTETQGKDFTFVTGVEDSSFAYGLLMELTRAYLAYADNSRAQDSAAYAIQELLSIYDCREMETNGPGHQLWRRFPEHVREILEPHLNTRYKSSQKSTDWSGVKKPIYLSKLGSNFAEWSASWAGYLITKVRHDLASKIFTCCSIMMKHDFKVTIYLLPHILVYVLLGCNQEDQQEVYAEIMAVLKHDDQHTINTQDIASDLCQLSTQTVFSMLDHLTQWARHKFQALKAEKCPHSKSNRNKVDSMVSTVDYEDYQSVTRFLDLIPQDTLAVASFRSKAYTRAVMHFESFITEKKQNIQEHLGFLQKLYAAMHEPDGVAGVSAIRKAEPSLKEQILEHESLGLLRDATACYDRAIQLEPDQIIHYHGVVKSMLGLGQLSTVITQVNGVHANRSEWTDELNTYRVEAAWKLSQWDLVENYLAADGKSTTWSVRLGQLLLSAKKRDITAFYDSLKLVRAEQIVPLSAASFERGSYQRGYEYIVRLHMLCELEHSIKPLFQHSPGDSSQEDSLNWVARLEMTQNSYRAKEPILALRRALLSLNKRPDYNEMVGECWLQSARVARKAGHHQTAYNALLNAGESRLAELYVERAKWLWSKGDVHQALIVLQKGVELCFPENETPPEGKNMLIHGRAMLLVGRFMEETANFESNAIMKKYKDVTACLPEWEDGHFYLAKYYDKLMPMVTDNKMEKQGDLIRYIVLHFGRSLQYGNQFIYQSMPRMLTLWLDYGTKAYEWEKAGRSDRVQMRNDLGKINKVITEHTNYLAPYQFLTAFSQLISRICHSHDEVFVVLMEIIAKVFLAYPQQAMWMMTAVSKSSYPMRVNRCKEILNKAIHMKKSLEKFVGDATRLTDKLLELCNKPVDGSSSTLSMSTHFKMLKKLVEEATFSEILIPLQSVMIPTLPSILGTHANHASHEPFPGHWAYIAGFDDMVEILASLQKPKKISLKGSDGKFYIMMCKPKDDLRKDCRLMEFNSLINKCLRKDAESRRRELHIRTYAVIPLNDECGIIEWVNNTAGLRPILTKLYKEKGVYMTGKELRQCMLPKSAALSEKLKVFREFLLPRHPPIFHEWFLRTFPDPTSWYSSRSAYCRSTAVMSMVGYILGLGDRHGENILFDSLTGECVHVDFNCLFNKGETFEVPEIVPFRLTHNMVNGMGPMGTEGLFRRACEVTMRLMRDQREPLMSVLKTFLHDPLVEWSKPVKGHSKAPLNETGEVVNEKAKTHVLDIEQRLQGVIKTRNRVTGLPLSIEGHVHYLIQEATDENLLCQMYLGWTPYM
Sequence of PI3-kinase p110-alpha/p85-alpha (P27986 whole entry): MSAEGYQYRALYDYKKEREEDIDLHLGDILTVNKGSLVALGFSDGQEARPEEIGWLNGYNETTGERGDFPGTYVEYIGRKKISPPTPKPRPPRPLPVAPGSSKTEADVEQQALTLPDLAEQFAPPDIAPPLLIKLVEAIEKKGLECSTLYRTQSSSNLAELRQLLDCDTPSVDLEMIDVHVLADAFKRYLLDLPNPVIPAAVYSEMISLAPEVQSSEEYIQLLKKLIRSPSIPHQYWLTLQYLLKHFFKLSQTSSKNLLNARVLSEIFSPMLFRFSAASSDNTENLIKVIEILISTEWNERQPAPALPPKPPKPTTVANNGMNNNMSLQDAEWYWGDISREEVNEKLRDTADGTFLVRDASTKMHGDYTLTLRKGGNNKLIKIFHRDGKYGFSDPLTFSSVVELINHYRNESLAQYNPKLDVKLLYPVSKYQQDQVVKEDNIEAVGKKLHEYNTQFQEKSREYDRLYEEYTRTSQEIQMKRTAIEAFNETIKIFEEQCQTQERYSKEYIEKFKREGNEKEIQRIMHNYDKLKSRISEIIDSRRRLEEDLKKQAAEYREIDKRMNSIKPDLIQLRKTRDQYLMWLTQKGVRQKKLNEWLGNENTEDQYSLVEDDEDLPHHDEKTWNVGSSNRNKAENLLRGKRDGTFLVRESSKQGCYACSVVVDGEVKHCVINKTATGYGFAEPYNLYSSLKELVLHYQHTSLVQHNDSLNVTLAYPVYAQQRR
Sequence of PI3-kinase p110-alpha/p85-alpha (P42336 whole entry): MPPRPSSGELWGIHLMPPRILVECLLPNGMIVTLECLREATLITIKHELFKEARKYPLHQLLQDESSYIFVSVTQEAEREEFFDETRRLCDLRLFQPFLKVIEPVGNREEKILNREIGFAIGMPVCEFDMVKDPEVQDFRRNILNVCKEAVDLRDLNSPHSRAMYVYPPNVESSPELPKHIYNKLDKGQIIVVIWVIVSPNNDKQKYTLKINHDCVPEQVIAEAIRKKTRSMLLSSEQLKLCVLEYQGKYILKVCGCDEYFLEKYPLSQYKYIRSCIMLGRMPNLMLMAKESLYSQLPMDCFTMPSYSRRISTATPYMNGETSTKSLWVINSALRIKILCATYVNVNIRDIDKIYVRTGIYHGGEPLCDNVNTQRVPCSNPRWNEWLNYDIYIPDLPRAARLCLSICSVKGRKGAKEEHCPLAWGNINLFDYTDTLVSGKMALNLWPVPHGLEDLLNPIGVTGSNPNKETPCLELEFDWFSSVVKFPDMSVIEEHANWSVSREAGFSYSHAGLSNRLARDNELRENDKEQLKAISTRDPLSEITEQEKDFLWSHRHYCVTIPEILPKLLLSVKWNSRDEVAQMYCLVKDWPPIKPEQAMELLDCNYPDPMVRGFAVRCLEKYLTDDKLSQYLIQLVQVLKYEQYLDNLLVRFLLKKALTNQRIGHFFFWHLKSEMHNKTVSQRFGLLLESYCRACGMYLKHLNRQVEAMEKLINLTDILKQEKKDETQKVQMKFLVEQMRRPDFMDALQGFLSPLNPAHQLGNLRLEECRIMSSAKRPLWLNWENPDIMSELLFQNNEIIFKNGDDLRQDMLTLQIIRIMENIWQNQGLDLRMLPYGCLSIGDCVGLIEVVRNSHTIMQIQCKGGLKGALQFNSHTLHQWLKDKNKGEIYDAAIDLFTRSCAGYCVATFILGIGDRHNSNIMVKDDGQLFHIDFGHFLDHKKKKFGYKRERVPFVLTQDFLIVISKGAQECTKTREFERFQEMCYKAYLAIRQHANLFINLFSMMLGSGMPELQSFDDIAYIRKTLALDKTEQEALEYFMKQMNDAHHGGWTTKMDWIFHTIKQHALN

Turning to `CCS(=O)(=O)C(C)(C)c1cc(-c2cnc(N)cc2C(F)(F)F)nc(N2CCOCC2)n1`, the IC50 was determined as 40 nM in [1], 947 nM in [2], 512 nM with MCF7 and 552 nM in the series on T47D.
In the case of `CS(=O)(=O)C1(c2cc(-c3cnc(N)cc3F)nc(N3CCOCC3)n2)CC1`, the CLint scaled in [3] was 40 to 140 mL/min/kg; in series [4] it was 5 to 16 mL/min/kg. For the same molecule, the IC50 in series [1] was 41 nM; in series [2] it was 369 nM; in the series on MCF7, 27 nM; in the series on T47D, 62 nM.
For the molecule `CS(=O)(=O)C1(c2cc(-c3cnc(N)cc3C(F)(F)F)nc(N3CCOCC3)n2)CCCC1`, the results for the IC50 (in series [2]; in the series on MCF7; with T47D) were 384 nM, 340 nM and 218 nM, respectively.
For `CS(=O)(=O)Cc1cc(-c2cnc(N)cc2C(F)(F)F)nc(N2CCOCC2)n1`, the IC50 was 14000 nM in [5], 3010 nM in series [2], 1510 nM with MCF7 and 1670 nM in the series on T47D. Also, the inhibition result in series [6] was “inactive”.
On to `CC(C)(c1cc(-c2cnc(N)cc2C(F)(F)F)nc(N2CCOCC2)n1)S(=O)(=O)c1ccccc1`, for which the IC50 in [1] was determined as 9 nM; in series [2], 1550 nM; in the series on MCF7 it was 897 nM; in the series with T47D, 478 nM.
Taken in the same sequence, the figures for `CC(C)S(=O)(=O)C(C)(C)c1cc(-c2cnc(N)cc2C(F)(F)F)nc(N2CCOCC2)n1` were 65 nM, 1180 nM, 599 nM and 1060 nM.
As for `CS(=O)(=O)C(F)(F)c1cc(-c2cnc(N)cc2C(F)(F)F)nc(N2CCOCC2)n1`, the IC50 in series [1] was found to be 25 nM; in series [2], 846 nM; in the series on MCF7, 408 nM; in the series on T47D, 513 nM.
Regarding `CC(C)(c1cc(-c2cnc(N)cc2F)nc(N2CCOCC2)n1)S(C)(=O)=O`, the CLint scaled in [3] lay within 40 to 140 mL/min/kg; in [4], 5 to 16 mL/min/kg. In addition, the IC50 in series [1] was 66 nM; in series [2] it was 215 nM; in the series with MCF7, 104 nM; in the series with T47D, 123 nM.
For `C[C@@H]1COCCN1c1nc(-c2cnc(N)cc2C(F)(F)F)cc(C2(S(C)(=O)=O)CC2)n1`, in [1], the IC50 stood at 223 nM.
Regarding `Nc1cc(C(F)(F)F)c(-c2cc(C3(S(=O)(=O)c4ccc(F)cc4)CC3)nc(N3CCOCC3)n2)cn1`, the IC50 in [1] is 57 nM; in [2], 1280 nM; with MCF7 it was 572 nM; in the series with T47D it was 619 nM.
The like results for `CS(=O)(=O)C1(c2cc(-c3cnc(N)cc3C(F)(F)F)nc(N3CCOCC3)n2)CCC1` were, in that order, 15 nM, 248 nM, 134 nM and 138 nM.
Turning to `CS(=O)(=O)C1(c2cc(-c3cnc(N)cc3C(F)(F)F)nc(N3CCOCC3)n2)CC1`, the CLint scaled in series [3] was found to be 185 mL/min/kg; in [4], 9.86 mL/min/kg. Moreover, the IC50 in series [5] is 1680 nM. The inhibition entry in series [6] is “inactive”.
With `CS(=O)(=O)C(F)c1cc(-c2cnc(N)cc2C(F)(F)F)nc(N2CCOCC2)n1` (configuration not stated), the IC50 in series [1] was determined as 56 nM; in series [2] it was 2450 nM; in the series on MCF7, 1140 nM; with T47D it was 1160 nM.
For the molecule `CC(C)C(c1cc(-c2cnc(N)cc2C(F)(F)F)nc(N2CCOCC2)n1)S(C)(=O)=O` (configuration not stated), the IC50 in series [1] came out at 218 nM.
On to `C[C@H]1COCCN1c1nc(-c2cnc(N)cc2C(F)(F)F)cc(C2(S(C)(=O)=O)CCC2)n1`, for which the IC50 in series [1] worked out at 6 nM; in series [2], 184 nM; in the series on MCF7, 78 nM; in the series with T47D, 93 nM.
Turning to `C[C@H]1COCCN1c1nc(-c2cnc(N)cc2C(F)(F)F)cc(C2(S(C)(=O)=O)CCCC2)n1`, the IC50 was 22 nM in series [1], 674 nM in series [2], 159 nM in the series on MCF7 and 139 nM in the series with T47D.
`Nc1cc(C(F)(F)F)c(-c2cc(N3CCOCC3)nc(N3CCOCC3)n2)cn1` [BUPARLISIB]: the figures for the CLint scaled in [3] and in series [4] were 151 mL/min/kg and 10.9 mL/min/kg, respectively. For the same molecule, the result in the series with HT-29 [7] was Active. Further, in the series with HT-29 [8], the inhibition in vivo at 15 mg/kg stood at 39.4%. Besides, the inhibition in vivo at 30 mg/kg in the series with HT-29 [9] was determined as 55.7%. Also, the inhibition entry in series [6] is “inactive”. Further, the Activity in the series on Mus musculus is reported as greater than 25%. In addition, the IC50 stood at 365 nM in series [2], 886 nM in the series with HUVEC, 206 nM in the series with MCF7 and 286 nM in the series with T47D.
`Nc1cc(C(F)(F)F)c(-c2cc(C3(S(=O)(=O)c4ccccc4F)CC3)nc(N3CCOCC3)n2)cn1`: the IC50 in series [1] was 7 nM; in [2], 367 nM; in the series on MCF7 it was 184 nM; in the series on T47D it was 129 nM.
For `CC(C)(c1cc(-c2cnc(N)cc2C(F)(F)F)nc(N2CCOCC2)n1)S(C)(=O)=O`, the IC50 was found to be 312 nM in [2], 224 nM in the series with MCF7 and 58 nM with T47D.
As for `CC(C)S(=O)(=O)C1(c2cc(-c3cnc(N)cc3C(F)(F)F)nc(N3CCOCC3)n2)CC1`, the IC50 amounted to 58 nM in series [1], 430 nM in series [2], 437 nM in the series with MCF7 and 160 nM with T47D.
With `Nc1cc(C(F)(F)F)c(-c2cc(C3(S(=O)(=O)c4cccc(F)c4)CC3)nc(N3CCOCC3)n2)cn1`, the IC50 in series [1] was 14 nM; in series [2] it was 606 nM; in the series with MCF7, 286 nM; in the series on T47D it was 242 nM.
With `C[C@H]1COCCN1c1nc(-c2cnc(N)cc2F)cc(C(C)(C)S(C)(=O)=O)n1`, the CLint scaled in series [3] lay within 40 to 140 mL/min/kg; in series [4], 5 to 16 mL/min/kg. The IC50 amounted to 20 nM in series [1], 121 nM in series [2], 15 nM in the series with MCF7 and 33 nM in the series on T47D.
`CS(=O)(=O)C1(c2cc(-c3cnc(N)cc3C(F)(F)F)nc(N3CCOCC3)n2)CCCCC1`: the IC50 in series [1] was 321 nM.
With `C[C@H]1COCCN1c1nc(-c2cnc(N)cc2C(F)(F)F)cc(C(C)(C)S(C)(=O)=O)n1`, the IC50 was determined as 306 nM in series [2], 214 nM in the series with MCF7 and 175 nM with T47D.
Take `C[C@H]1COCCN1c1nc(-c2cnc(N)cc2C(F)(F)F)cc(C2(S(C)(=O)=O)CC2)n1`: the IC50 in [10] was 197 nM; in series [5], 2120 nM; at PI3K p110 beta/p85 alpha it was 264 nM; in [1], 9 to 16 nM; in series [2], 546 nM; in the series with MCF7, 112 nM. Further, the IC50 in the series with T47D came out at 129 nM. Moreover, the inhibition result in series [6] was “inactive”.
Regarding `CCS(=O)(=O)C1(c2cc(-c3cnc(N)cc3C(F)(F)F)nc(N3CCOCC3)n2)CC1`, the IC50 in [2] is 301 nM; with MCF7, 295 nM; with T47D it was 225 nM.
The like results for `Nc1cc(C(F)(F)F)c(-c2cc(C3(S(=O)(=O)c4ccccc4)CC3)nc(N3CCOCC3)n2)cn1` were, in that order, 668 nM, 513 nM and 324 nM.
